# The list is not random: actives were taken first. Their share in the collection is about 2.9%.
# TRPC4 block: inhibitors of mouse TRPC4 channel. HEK293 TRPC4beta/mu-opioid, DAMGO-evoked Fluo4 calcium flux; active compounds read low. B-score at 10 µM. 300,000 tested, 0.39% active. AID 2247;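 active means B-score over 3 SD under the library average, no early fluorescence shift, positive overall ratio signal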
# Target sequence (Q9QUQ5 whole entry, looked up): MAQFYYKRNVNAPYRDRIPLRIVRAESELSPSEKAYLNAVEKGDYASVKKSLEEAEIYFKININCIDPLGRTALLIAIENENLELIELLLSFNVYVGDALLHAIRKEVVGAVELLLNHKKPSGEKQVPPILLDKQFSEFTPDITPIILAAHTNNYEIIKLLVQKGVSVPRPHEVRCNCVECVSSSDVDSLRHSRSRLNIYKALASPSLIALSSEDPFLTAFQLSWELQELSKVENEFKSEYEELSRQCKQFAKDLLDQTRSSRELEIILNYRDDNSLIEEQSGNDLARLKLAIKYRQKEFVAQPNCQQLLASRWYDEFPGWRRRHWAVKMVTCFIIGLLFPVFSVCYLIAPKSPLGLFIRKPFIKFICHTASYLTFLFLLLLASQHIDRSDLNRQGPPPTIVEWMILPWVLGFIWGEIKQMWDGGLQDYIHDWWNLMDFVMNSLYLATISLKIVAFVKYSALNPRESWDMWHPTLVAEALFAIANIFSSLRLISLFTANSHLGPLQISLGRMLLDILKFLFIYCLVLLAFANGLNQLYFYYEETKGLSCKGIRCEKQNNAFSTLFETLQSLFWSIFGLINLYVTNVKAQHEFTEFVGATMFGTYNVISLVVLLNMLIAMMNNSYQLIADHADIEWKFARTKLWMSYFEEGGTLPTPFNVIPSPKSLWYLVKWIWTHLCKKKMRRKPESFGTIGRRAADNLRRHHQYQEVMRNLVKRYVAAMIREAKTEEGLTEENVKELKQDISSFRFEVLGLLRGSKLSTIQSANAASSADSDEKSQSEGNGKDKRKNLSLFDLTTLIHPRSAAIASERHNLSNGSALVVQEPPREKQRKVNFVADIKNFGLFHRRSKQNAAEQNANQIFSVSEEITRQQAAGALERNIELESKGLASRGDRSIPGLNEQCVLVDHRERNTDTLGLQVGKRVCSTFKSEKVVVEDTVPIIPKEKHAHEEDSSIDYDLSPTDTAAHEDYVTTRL
#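 Assay system: Stable TRPC4beta/mu-opioid receptor HEK293 cells | Reagent: DAMGO in two steps, submaximal then maximal | Compound dosing: Single concentration per test compound | Signal: Fluo4 Ca2+ flux fluorescence | Evaluation: Per-well B score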
# TRPC6 inh: inhibitors of mouse TRPC6 channel | Q61143 | HEK293-TRPC6, membrane potential dye, ACh-evoked depolarization; active compounds read low | B-score at 10 µM | 310,000 tested, 1.1% active | AID 2553;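 active means B-score under library mean minus 3 SD, initial fluorescence not abnormally high, positive integrated signal ratio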;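 further: B-score derived from integrated fluorescence ratio over the kinetic read; more negative B-score means stronger inhibition of depolarization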
# TRPC4 potent: TRPC4 (mouse) allosteric potentiation; Q9QUQ5; HEK293 TRPC4beta/mu-opioid, DAMGO EC20, Fluo-4 Ca2+ flux; active compounds read high; B-score at 10 µM; 310,000 tested, 0.42% active; AID 2227;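 active means B-score of calcium response area above 5 SD of library B-scores, with initial fluorescence ratio within 5 SD of library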;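 further: B-score of integrated fluorescence ratio over time as area under calcium response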
# Kir21 inh: inhibitors of mouse Kir2.1 inward-rectifier potassium channel; HEK293-Kir2.1, FluxOR thallium flux fluorescence; active compounds read low; B-score at 10 µM; 310,000 tested, 0.85% active; AID 1672;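 active means fluorescence ratio B-score at or below minus 3 SD of library scores, with starting-brightness B-score within 2 SD, cut at about -4.2 in these data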;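 further: channel flux triggered by added potassium and thallium sulfate stimulus; B-score of peak minus minimum fluorescence over baseline after thallium stimulus; more negative B-score means stronger Kir2.1 block with less thallium influx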
# TRPC6 activator: mouse TRPC6 channel activation; HEK293-TRPC6 membrane potential dye fluorescence; active compounds read high; Q61143; 310,000 tested, 0.13% active; B-score at 10 µM;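 active means B-score of the integrated fluorescence ratio above library mean plus 3 SD, and starting fluorescence ratio within library mean plus 5 SD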;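 further: higher score means more depolarization so channel activation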
# TRPC4 act: opens the mouse TRPC4 cation channel. Q9QUQ5. HEK293 TRPC4beta/mu-opioid, Fluo4 calcium fluorescence; active compounds read high. B-score at 10 µM. 310,000 tested, 0.49% active;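 active means B-score above 5 SD of library B-scores, and initial fluorescence ratio not above library mean plus 5 SD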;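 further: positive B-score marks a calcium rise read as TRPC4 activation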
#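 Material: HEK293 stable line with TRPC4beta plus mu-opioid receptor; technique: Fluo4 calcium-sensitive dye fluorescence, kinetic, 1 Hz baseline; timing: Fluo4 dye loading 45 min at room temperature, 110 s recording; controls: assay buffer as low control, maximal DAMGO as high control; read-out: integrated baseline-normalised fluorescence ratio, converted to per-well B score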
# The depositor's hits bear a star; i = inactive.
SMILES,TRPC4 block,TRPC6 inh,TRPC4 potent,Kir21 inh,TRPC6 activator,TRPC4 act
CCN(CC)CC(=O)Nc1ccc2c(c1)Nc1ccccc1CC2,i,i,i,-5.6*,i,i
COc1ccc(-n2nc(C(=O)NCC(=O)NCc3cccc(F)c3)c3ccccc3c2=O)cc1Cl,i,i,i,-2.6,i,i
Cc1cc(/C=N/NC(N)=S)c(C)n1-c1ccc(Cl)c(Cl)c1,i,i,i,-0.41,i,i
O=C(Cc1cccs1)NNC(=S)NC(=O)c1ccccc1,i,i,i,0.94,i,52*
COc1ccccc1NS(=O)(=O)c1ccc(O)c(C(N)=O)c1,i,i,i,-4.2*,i,i
Cc1ccc(S(=O)(=O)Nc2cc3c4c(c2)CCC(=O)N4CCC3)cc1,i,i,i,-0.63,i,i
O=C(c1cccc(OC2CCN(Cc3cccc(OCCO)c3)CC2)c1)N1CCCC1,i,i,i,-0.64,i,i
C=CCOc1ccc(Br)cc1CNC(C)(C)CO,-7*,i,i,0.03,i,i
O=[N+]([O-])c1cccc(CSc2nnc(Cc3ccccc3)n2-c2ccc(F)cc2)c1,i,i,i,-5.8*,i,i
Cn1c(=O)cc(SCC(=O)NCCC2=CCCCC2)c2ccccc21,i,i,i,-5.5*,i,i
CCn1c(N2CCN(C(=O)/C=C/c3ccccc3)CC2)nc2ccccc21,i,i,i,-0.63,i,94*
CC[C@@H](C(=O)[C@@H](C)[C@@H](O)[C@H](C)CCc1ccc(C)c(O)c1C(=O)O)[C@H]1O[C@](CC)([C@H]2CC[C@](O)(CC)[C@H](C)O2)C[C@@H]1C,i,i,i,-1.4,i,160*
COc1ccc(C(=O)CN2CCN(CCN3C(=O)c4cccc5cccc(c45)C3=O)CC2)cc1,i,i,15*,0.03,i,i
Cc1nnnn1/C(=C\c1ccccc1)C(=O)OCC(=O)Nc1ccc(Cl)cc1F,i,i,i,-7.3*,i,i
CC(=O)[C@@]1(O)[C@H](C)CC2C3CC=C4CC(OP(=O)(O)O)CC[C@]4(C)C3CC[C@@]21C (stereo not given in full),i,i,i,0.67,i,i
COCCn1c(=NC(=O)CSC(C)=O)sc2cc(OC)ccc21,i,i,i,0.05,i,i
Cc1ccc(C2=NCCn3c2c2ccc(C(F)(F)F)cc2[n+]3[O-])cc1,i,i,i,1.8,i,i
OC(C#CCN1CCOCC1)c1cccs1 (stereo not given),i,i,i,0.64,i,77*
CCCCn1c(NCc2ccc(N(C)C)cc2)nc2ccccc21,-6*,i,i,0.2,i,i
Cc1ccc2nc(/N=C(\N)NC(=O)NC3CCCCC3)nc(C)c2c1,i,i,i,0.82,i,55*
Nc1ncc(Br)cc1S(=O)(=O)Nc1ccccc1F,i,i,i,-0.17,i,i
O=C(CN1CCN(c2ncc(C(F)(F)F)cc2Cl)CC1)N1CCN(c2ncc(C(F)(F)F)cc2Cl)CC1,i,i,i,1.4,i,93*
Nn1c(SCC(=O)Nc2nccs2)nnc1C1CC1,i,i,i,-0.84,i,i
Cc1ccc(C2C(C(=O)c3cccs3)=C(O)C(=O)N2c2nnc(C)s2)cc1 (stereo not given),i,i,i,-4.3,i,i
CCCCN(CC)CCNC(=O)Cn1cc2c(n1)-c1c(oc(C(=O)N3CCCC3)c1C)CC2,i,i,i,2.1,i,125*
SMILES,TRPC4 block,TRPC6 inh,TRPC4 potent,Kir21 inh,TRPC6 activator,TRPC4 act
CC1(C)Cc2cccc(OCC(=O)OCC(=O)NCc3ccccc3)c2O1,i,i,i,-4.3*,i,i
CS(=O)(=O)c1nc2c(cc1C#N)CCCC2,i,i,i,0.03,i,i
Fc1cccc(Cc2noc(CN3CCSCC3)n2)c1,i,i,i,1.1,i,i
CCOc1ccc(CN2CCN(CC(O)Cn3c4ccccc4c4ccccc43)CC2)cc1 (stereo not given),i,i,i,-1.2,i,i
COc1ccc(-c2noc(CCC(=O)N3CCN(c4cc(C)ccc4C)CC3)n2)cc1,i,i,i,2,i,i
C=CCN=C1N[C@@H](c2ccccc2)C(C(=O)OC)=C(C)N1CC,i,i,i,-0.88,i,i
COc1ccc(C(=O)NC(=S)NNC(=O)c2ccc(C)cc2)cc1,i,i,i,1.7,i,189*
CNS(=O)(=O)c1cccc2cccnc12,i,i,i,1.1,i,i
CCc1cc(C(=O)NC2CCCN(Cc3ccccc3F)C2)n(C)n1 (stereo not given),i,i,i,0.3,i,i
CCCc1noc2c1/C(=N\O)CC(CC(C)SCC)C2 (stereo not given),-6*,i,i,-0.92,i,i
CC(=O)c1ccc(NC(=O)C(C)OC(=O)c2cccc(-n3cnnn3)c2)cc1 (stereo not given),i,i,i,0.43,i,i
Cc1cccc(OCc2n(CC(=O)OC3CC(C)CCC3C(C)C)c3ccccc3[n+]2C)c1 (stereo not given),i,i,i,-13*,i,i
COc1ccccc1NC(=O)Nc1cnccn1,i,i,i,2.1,i,i
CN(C)S(=O)(=O)c1ccc(Cl)c(C(=O)NC2CCN(Cc3ccccc3)C2)c1 (stereo not given),i,i,19*,-0.62,i,i
COc1ccc2nc(SCc3ccccc3C)nc(C)c2c1,i,i,i,-0.49,i,i
Cc1c(C)n(-c2ccccc2)c2ncnc(NCCCN(C)C)c12,i,i,i,2.4,i,i
COc1ccc(CSC2=NCCN2)cc1Br,i,i,i,-2.3,i,i
COc1ccc(S(=O)(=O)NCCSCc2ccco2)cc1Cl,i,i,i,-6.3*,i,i
CC1CCCCC12NC(=O)N(CC(=O)NCCc1ccccn1)C2=O (stereo not given),i,i,i,-0.43,i,i

# Screening data deposited in PubChem BioAssay by Johns Hopkins Ion Channel Center.
